Apaf1 inhib – inhibitors of human Apaf-1 apoptosome. 330,000 compounds, 0.71% hits. reconstituted apoptosome caspase-3 activity, DEVD-Rh110 fluorescence. inhibition, % at 20 µM; active means inhibition of at least 40% at 20 µM;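 further: plate controls were DMSO wells for no effect and DEVD-CHO caspase inhibitor wells for full effect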
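System – cell-free apoptosome with Apaf-1, procaspase-3 and caspase-9 · Buffer or medium – pH 7.5 Hepes buffer with CHAPS, BSA, DTT · Also added – cytochrome c with DEVD-Rh110 · Times – 30 min compound preincubation, 50 min activation, room temperature · Technique – Rh110 fluorescence intensity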
UBC13 inh – inhibitors of human UBC13 polyubiquitin chain formation | 330,000 compounds, 0.47% hits | TR-FRET | P61088 | inhibition, % at 20 µM; in the data active means inhibition above about 45%, passing the limit was not always enough
Target sequence (P61088 whole entry, looked up): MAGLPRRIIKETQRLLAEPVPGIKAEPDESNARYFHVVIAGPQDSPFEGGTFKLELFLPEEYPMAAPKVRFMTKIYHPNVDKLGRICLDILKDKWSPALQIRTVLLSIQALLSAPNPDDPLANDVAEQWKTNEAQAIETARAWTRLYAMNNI
SUMO HTRF inh – SUMOylation inhibition | P63279 | HTRF SUMOylation assay, SAE1/SAE2 + UBC9, in vitro | inhibition, % at 35 µM | 290,000 compounds, 0.36% hits | AID 2006; in the data active means inhibition above about 50%, passing the limit was not always enough
GSTO1 counter – GSTO1 inhibition, counter-screen for RBBP9 inhibitors. P78417. recombinant GSTO1, activity-based probe fluorescence polarization. inhibition, % at 5.96 µM. 300,000 compounds, 1.1% hits;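 active means inhibition above the campaign mean inhibition plus 3 SD, cut at about 35% in these data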;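 further: 0% = GSTO1-1 with DMSO and 100% = wells lacking GSTO1-1 enzyme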
Target sequence (P78417 whole entry, looked up): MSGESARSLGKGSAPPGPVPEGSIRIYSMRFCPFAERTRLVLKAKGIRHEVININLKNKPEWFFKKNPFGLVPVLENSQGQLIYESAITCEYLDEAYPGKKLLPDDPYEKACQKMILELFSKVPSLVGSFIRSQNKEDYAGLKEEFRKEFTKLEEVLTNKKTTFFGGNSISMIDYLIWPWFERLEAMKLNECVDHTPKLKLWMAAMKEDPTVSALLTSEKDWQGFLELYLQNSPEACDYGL
Rin1 Abl inh – blocks binding of human Rin1 to Abl | inhibition, % at 7.35 µM | P00519+Q13671 | TR-FRET Rin1/Abl binding, biochemical | AID 588664 | 360,000 compounds, 0.4% hits; in the data active means inhibition above about 5%, passing the limit was not always enough
PAD4 FP inh – inhibitors of human PAD4; recombinant PAD4, RCA probe fluorescence polarization; inhibition, % at 6.36 µM; Q9UM07; 330,000 compounds, 0.41% hits;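 active means percent inhibition above a cutoff equal to the mean of all tested compounds plus 3 SD, cut at about 15% in these data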;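 further: 0% = PAD4 with RCA probe and DMSO and 100% = probe without PAD4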
Casp3 UBC13 ctr – inhibits human caspase-3 in UBC13 counter-screen; shares compounds with UBC13 inh; AID 488856; Recombinant caspase-3, Caspase-Glo 3/7 luminescence, 60 min; inhibition, % at 20 µM; 1,400 compounds, 4% hits;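 active means mean inhibition across replicates above about 26%, limit read from the data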;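 further: plate controls were DMSO with caspase-3 for no effect and DMSO wells lacking enzyme for full effect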
Target sequence (P42574 whole entry, looked up): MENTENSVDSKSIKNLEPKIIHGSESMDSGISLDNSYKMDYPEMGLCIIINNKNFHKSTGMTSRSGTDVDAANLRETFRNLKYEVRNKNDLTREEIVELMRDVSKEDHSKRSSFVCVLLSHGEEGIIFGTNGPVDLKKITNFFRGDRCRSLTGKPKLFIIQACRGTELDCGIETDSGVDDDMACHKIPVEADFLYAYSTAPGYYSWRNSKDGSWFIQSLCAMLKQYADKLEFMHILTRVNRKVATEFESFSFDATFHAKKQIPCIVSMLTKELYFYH
UBC13 confirm – confirmation of human UBC13 polyubiquitin inhibitors | inhibition, % at 10 µM | AID 488859 | 1,400 compounds, 68% hits | UBC13 polyubiquitination, TR-FRET, biochemical | shares compounds with UBC13 inh; in the data active means inhibition above about 45%
Apaf-1 inh conf2 – confirmation of Apaf-1 inhibitors. shares compounds with Apaf1 inhib. 1,800 compounds, 25% hits. inhibition, % at 20 µM. reconstituted apoptosome, caspase-3 DEVD-Rh110 fluorescence;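 active means mean inhibition of at least 40% at 20 µM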;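 further: plate controls were DMSO wells for no effect and DEVD-CHO caspase inhibitor control wells for full effect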
Rh110 quench – Rh110 signal interference in Apaf-1 inhibitor counter-screen. shares compounds with Apaf1 inhib. Rh110 fluorescence interference, quenched caspase reaction. activation (fluorescence interference), % at 20 µM. 1,800 tested, under 10 active. AID 504615;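 active means signal rise of 40% or more at 20 µM, treated as a fluorescence artifact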
Apaf1 inh interf – Apaf-1 inhibitor counter-screen fluorescence artifact | IC50, µM | 460 tested, under 10 active | shares compounds with Apaf1 inhib | fluorescence interference counterscreen, Apaf-1 assay format; call rule not given here
The depositor's hits bear a star; . = no result given. Rows were chosen to be rich in hits. Some 2.2% of all compounds tested hit in one or more screens of this group.

SMILES | Apaf1 inhib | UBC13 inh | SUMO HTRF inh | GSTO1 counter | Rin1 Abl inh | PAD4 FP inh | Casp3 UBC13 ctr | UBC13 confirm | Apaf-1 inh conf2 | Rh110 quench | others
NC(N)=N/N=C/c1cn(-c2ccccc2)nc1-c1cccs1 | 41* | 79* | 15 | -26 | -2 | -10 | 2 | 85* | 14 | 15
O=P1(NCCCl)OCCCN1CCCl (configuration not stated) | -6 | 46* | . | 7 | -1 | -1 | 4 | 3 | . | .
CCCC1(CCO)C(=O)NC(=S)NC1=O | . | . | . | . | -2 | . | . | . | . | .
Cn1c(=O)[nH]c2nncnc2c1=O | 68* | -5 | . | 29 | 1 | -15 | . | . | 68* | -2 | Apaf1 inh interf=>100
COc1ccccc1CCNCc1cccc(C(F)(F)F)c1 | -5 | 52* | 4 | -1 | 3 | 2 | 0 | 10 | . | .
CCN(CC)CCCNC(=O)c1c(O)c2ccccc2n(Cc2ccccc2)c1=O | 15 | 53* | -4 | 5 | -2 | -3 | 2 | 74* | . | .
CCCCCCCSc1cc(OC)c(CCNC)cc1OC | 25 | 51* | 16 | 10 | -2 | -3 | -2 | 62* | . | .
O=C(C(=O)N1CCOCC1)c1cn(Cc2ccccc2Cl)c2ccccc12 | 4 | 54* | -10 | -5 | -1 | -8 | -2 | 53* | . | .
C=CCSc1nc2c(c(-c3ccsc3)c1C#N)CN(C)CC2 | 12 | -15 | 39 | 2 | 0 | 3 | . | . | . | .
C#C[C@@]1(O)CCC2C3CCC4=C/C(=N/OCC(=O)NC(C(=O)NC(CC(C)C)C(=O)O)C(C)C)CC[C@]4(C)C3CC[C@@]21C (some centres not stated) | 8 | -7 | 17 | . | 0 | . | . | . | . | .
ClCCN1CCSCC1 | . | . | . | . | 6 | . | . | . | . | .
CC(=O)OC1C(=O)OCC23CCC4(C)OC4C2OC2CC(OC(=O)C=CC=CC(=O)OCCC1C)C3(C)C21CO1 (configuration not stated) | . | . | . | . | 2 | . | . | . | . | .
CC12C=CC(=O)C=C1CC(O)C1C2CCC2(C)C1CCC2(C)O (configuration not stated) | . | . | . | . | 0 | . | . | . | . | .
CCCCNC(=O)c1c(N)n(Cc2ccc3c(c2)OCO3)c2nc3ccccc3nc12 | 95* | -29 | 17 | 20 | 8 | -1 | . | . | 31 | 5
CC(C)(C)c1cc([N+](=O)[O-])cc(C(C)(C)C)c1O | 7 | -66 | 9 | -7 | . | -1 | . | . | . | .
O=[N+]([O-])/C=C/c1c(Cl)cccc1Cl | . | . | . | . | 4 | . | . | . | . | .
COCCCNC(=O)c1c(NC(=O)c2ccccc2)n(Cc2ccccc2)c2nc3ccccc3nc12 | 33 | 49* | . | 16 | 4 | -3 | -1 | 37 | . | .
COc1ccc(Cn2c(N)c(C(=O)NCc3ccco3)c3nc4ccccc4nc32)cc1 | 67* | -47 | 95 | 24 | -1 | -10 | . | . | 20 | 9
COC(=O)C1=C(c2ccc(OCc3ccccc3)cc2)C[C@@H]2CC[C@H]1N2C(=O)NC1CCN(Cc2ccccc2)CC1 | 58* | 55* | . | . | 1 | -3 | -3 | 30 | 23 | 10
O=[N+]([O-])c1ccc(-[n+]2c(-c3ccccc3)cc(-c3ccccc3)cc2-c2ccccc2)cc1 | 3 | 1 | 15 | -1 | -1 | -1 | . | . | . | .
COCCOC(=O)c1c(N)n(Cc2ccccc2)c2nc3ccccc3nc12 | 83* | -20 | 24 | 28 | 0 | -27 | . | . | 15 | 2
COc1cc2c(c(OC)c1OC)-c1ccc(O)c(=O)cc1[C@@H](N)CC2 | -5 | 100* | . | 3 | 4 | -4 | 1 | 93* | . | .
C[C@H](CO)N1C[C@H](C)[C@H](CN(C)C(=O)Oc2cccc3ccccc23)OCc2cnnn2CCCC1=O | . | . | . | . | -4 | . | . | . | . | .
CC(C)CCn1c(=O)c(C(=O)NCc2ccc3c(c2)OCO3)c(O)c2ccccc21 | 9 | 8 | -7 | 9 | -1 | -3 | . | . | . | .
COc1ccc(Cn2c(O)c(/C=N/NC(=O)c3ccccc3)c(=O)[nH]c2=O)cc1 | 4 | -22 | -65 | -6 | -1 | -6 | . | . | . | .
SMILES | Apaf1 inhib | UBC13 inh | SUMO HTRF inh | GSTO1 counter | Rin1 Abl inh | PAD4 FP inh | Casp3 UBC13 ctr | UBC13 confirm | Apaf-1 inh conf2 | Rh110 quench | others
C[C@]12C[C@@H](O)[C@H](O)CC1=CCC1C2CC[C@@]2(C)C1CC[C@@H]2O (some centres not stated) | -2 | -11 | . | . | 4 | 1 | . | . | . | .
O=[N+]([O-])c1ccc(NC2CCN(Cc3ccccc3)CC2)c2ccncc12 | 74* | -106 | 19 | -2 | -6 | -16 | . | . | 21 | 9
CC12CNCC(C)(CNC1)C2O (configuration not stated) | 28 | 57* | 31 | 7 | 4 | 0 | 0 | 1 | . | .
O=[N+]([O-])c1ccc(NC2CCCC2)c2ccncc12 | 42* | -190 | 11 | 2 | -8 | -13 | . | . | 15 | 2
CC(C)OCCCNC(=O)c1c(N)n(CC2CCCO2)c2nc3ccccc3nc12 (configuration not stated) | 94* | -4 | 98* | 24 | 10 | -4 | . | . | 30 | 17
O=C(NCNC(=O)NC1C(=O)NC(=O)N1CO)NC1C(=O)NC(=O)N1CO (configuration not stated) | 6 | -8 | . | 8 | -6 | 2 | . | . | . | .
COC(=O)C1=C(c2cc3ccccc3o2)C[C@@H]2CC[C@H]1N2C(=O)NCCO | 4 | -1 | . | 5 | 0 | -2 | . | . | . | .
O=[N+]([O-])c1ccccc1-c1cc(-c2ccccc2)cc(-c2ccccc2)[n+]1Cc1ccccc1Cl | 53* | 38 | . | 2 | . | -8 | . | . | 20 | 9
NC(N)=Nc1ccc2[nH]c3c(c2c1)C[C@@]1(O)[C@H]2Cc4ccc(O)c5c4[C@@]1(CCN2CC1CC1)[C@H]3O5 | -27 | 53* | . | 17 | -1 | 2 | -6 | 11 | . | .
C/C(=N\NC(=O)c1ccccc1)c1c(O)n(Cc2ccccc2)c(=O)[nH]c1=O | -7 | -7 | -9 | 6 | -2 | 1 | . | . | . | .
CCCCCn1cc(C(=O)C(=O)N2CCOCC2)c2ccccc21 | 6 | 24 | 3 | 5 | 0 | 4 | . | . | . | .
C=C1[C@H]2C[C@H]3[C@H]4N5C[C@]6(C)CCC[C@]47[C@H]([C@H]2O)[C@]3(C[C@]5(O)[C@H]67)[C@@H]1O | -6 | -9 | . | -4 | 1 | 1 | . | . | . | .
O=C(C(=O)N1CCOCC1)c1cn(Cc2ccc(F)cc2)c2ccccc12 | 0 | 45* | 27 | 4 | -1 | -2 | -4 | 42 | . | .
COC(=O)C1=C(c2ccc(-c3ccccc3)c(F)c2)C[C@@H]2CC[C@H]1N2C(=O)NCCOc1ccc(OC)cc1 | 18 | 10 | . | . | 1 | 0 | . | . | . | .
